Test results reported in ChEMBL document CHEMBL3580547, “Novel Pyrazole Derivatives Effectively Inhibit Osteoclastogenesis, a Potential Target for Treating Osteoporosis” (J Med Chem, 2015).
Calls of active or inactive are those of the source. No cut-off for these calls is given here.

How the values were obtained:
cells = details: Rattus norvegicus, Sprague-Dawley, Osteoclast, 120 h, read-out: INH
Osteoclast [1] = assay: Antiosteoclastogenic activity in Sprague-Dawley rat bone marrow-derived preosteoclasts assessed as inhibition of RANKL/M-CSF-induced osteoclast formation treated on day 3 post RANKL/M-CSF induction measured over day 3 to day 5 by TRAP staining; assay type: functional, cell-based
Outline: (§1)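 Rat bone-marrow preosteoclasts were cultured with RANKL 50 ng/mL and M-CSF 20 ng/mL. Compound (10 μM) was added during defined day windows, with days 3−5 taken as the late phase. Osteoclasts were scored by TRAP staining as TRAP-positive cells with ≥3 nuclei (N = 3).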

[2] = Cytotoxicity against Sprague-Dawley rat bone marrow-derived preosteoclasts assessed as cell viability at 10 uM incubated for 5 days measured on day 8 by MTT assay in presence of M-CSF; assay type: cell-based; details: osteoclast, 120 h
Outline: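 Nonadherent bone-marrow preosteoclasts were seeded at 10⁶ cells/well with M-CSF 20 ng/mL for 3 days, then treated with compound for another 5 days. After washing, cells were given MTT at 0.5 mg/mL in α-MEM for 60 min at 37 °C. Formazan was dissolved in DMSO and absorbance read at 550 nm.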

[3] = target: Transcription factor p65 (Mus musculus) (UniProt Q04207); assay: Inhibition of RANKL-induced P65 phosphorylation in mouse RAW264.7 cells at 10 uM preincubated for 2 hrs followed by RANKL induction measured over 60 mins by Western blot analysis; assay type: cell-based
Transcription factor p65 (Mus musculus), sequence (Q04207 whole entry): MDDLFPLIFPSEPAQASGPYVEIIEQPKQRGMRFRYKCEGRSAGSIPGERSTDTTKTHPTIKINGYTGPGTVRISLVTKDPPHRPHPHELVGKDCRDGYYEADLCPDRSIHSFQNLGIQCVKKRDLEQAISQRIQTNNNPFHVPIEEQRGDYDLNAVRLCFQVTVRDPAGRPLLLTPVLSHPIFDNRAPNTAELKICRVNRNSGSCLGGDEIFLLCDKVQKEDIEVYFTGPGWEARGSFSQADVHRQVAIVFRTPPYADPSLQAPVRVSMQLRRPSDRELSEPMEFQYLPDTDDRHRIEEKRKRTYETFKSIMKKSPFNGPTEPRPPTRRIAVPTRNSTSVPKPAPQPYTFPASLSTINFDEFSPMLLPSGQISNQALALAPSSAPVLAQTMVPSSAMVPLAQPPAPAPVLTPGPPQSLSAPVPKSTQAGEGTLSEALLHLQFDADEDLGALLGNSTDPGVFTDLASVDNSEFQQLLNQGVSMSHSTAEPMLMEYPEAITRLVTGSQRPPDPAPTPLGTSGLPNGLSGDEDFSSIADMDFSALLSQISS
Outline: (§2)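 Confluent RAW264.7 cells were pretreated with compound (10 μM) for 2 h, then stimulated with RANKL 50 ng/mL for various times. Lysates (30 μg protein per lane) were run on 10% SDS gels and transferred to PVDF. Blots were probed overnight at 4 °C with antibodies to phospho- and total IKKα/β and p65, with actin as control, followed by HRP secondary antibodies.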

[4] = target: T1, Tumor necrosis factor ligand superfamily member 11 (Mus musculus) (UniProt O35235); assay: Inhibition of RANKL-induced IKK phosphorylation in mouse RAW264.7 cells at 10 uM preincubated for 2 hrs followed by RANKL induction measured over 60 mins by Western blot analysis; assay type: cell-based
T1 sequence (whole entry): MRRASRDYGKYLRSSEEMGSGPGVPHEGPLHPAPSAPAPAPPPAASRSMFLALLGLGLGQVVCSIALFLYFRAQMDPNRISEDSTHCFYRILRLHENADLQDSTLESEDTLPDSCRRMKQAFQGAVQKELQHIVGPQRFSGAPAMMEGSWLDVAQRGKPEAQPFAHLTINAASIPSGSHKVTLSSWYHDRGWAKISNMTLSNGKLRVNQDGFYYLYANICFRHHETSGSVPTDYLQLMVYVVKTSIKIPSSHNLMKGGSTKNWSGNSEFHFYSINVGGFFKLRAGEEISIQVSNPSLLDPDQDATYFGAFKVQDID
Outline: as §2

Mus musculus [5] = assay: Antiosteoporosis activity in ovariectomized ICR mouse assessed as inhibition of ovariectomy-induced reduction of trabecular bone number at 10 mg/kg, sc administered for 5 days/week for 30 days measured on day 30 by microcomputed tomographic analysis; assay type: functional, organism-based; details: Trabecula
Outline: (§3)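 Female ICR mice (12 weeks old) were bilaterally ovariectomized or sham-operated. Starting 2 days post-surgery, they were dosed s.c. at 10 mg/kg, 5 days/week, or given vehicle for 30 days. Tibiae were fixed in 4% paraformaldehyde and scanned by μCT. BV/TV, Tb.N and Tb.Th were quantified 0.5−1.5 mm distal to the proximal growth plate.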

Osteoclast [6] = assay: Antiresorptive activity in RANKL/M-CSF-stimulated Sprague-Dawley rat bone marrow-derived preosteoclasts assessed as inhibition of osteoclast resorption area at 10 uM treated for 3 days post 5 days RANKL/M-CSF stimulation measured on day 8 by inverted microscopic analysis; assay type: functional
Outline: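 Rat bone-marrow preosteoclasts were seeded at 10⁶ cells/well on resorbable assay plates with RANKL 50 ng/mL and M-CSF 20 ng/mL for 5 days. Both factors were then removed and compound was added for another 3 days. Cells were stripped with 1 N NaOH, and resorbed areas were photographed under an inverted microscope and quantified by image analysis.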

Mus musculus [7] = assay: Antiosteoporosis activity in ovariectomized ICR mouse assessed as inhibition of ovariectomy-induced reduction of trabecular bone number at 10 mg/kg, sc administered for 5 days/week for 30 days measured on day 30 by Hematoxylin and eosin staining; assay type: functional, organism-based; details: Trabecula
Outline: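 Ovariectomized or sham-operated female ICR mice were dosed s.c. at 10 mg/kg, 5 days/week, for 30 days. Tibiae taken on day 30 were fixed in 4% paraformaldehyde at 4 °C for 48 h and decalcified in 10% Na2EDTA at 4 °C for 14 days. They were then paraffin-embedded, cut longitudinally at 4 μm and stained with hematoxylin−eosin.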

Mus musculus [8] = assay: Antiosteoporosis activity in ovariectomized ICR mouse assessed as inhibition of ovariectomy-induced osteocalcin level in serum at 10 mg/kg, sc administered for 5 days/week for 30 days measured on day 30 by enzyme immunoassay; assay type: functional, organism-based
Outline: (§4)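 Twelve-week-old female ICR mice were bilaterally ovariectomized under isoflurane, with sham-operated controls. From 2 days after surgery, mice received s.c. compound or vehicle 5 days/week for 30 days. On day 30, serum was prepared by centrifugation at 1500g for 15 min. CTx was measured with a RatLaps EIA (N = 8) and osteocalcin with a Rat-MID osteocalcin EIA (N = 9).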

Mus musculus [9] = assay: Antiosteoporosis activity in ovariectomized ICR mouse assessed as inhibition of ovariectomy-induced reduction of trabecular bone volume relative to tissue volume at 10 mg/kg, sc administered for 5 days/week for 30 days measured on day 30 by microcomputed tomographic analysis; assay type: functional, organism-based; details: Trabecula
Outline: as §3

Mus musculus [10] = assay: Antiosteoporosis activity in ovariectomized ICR mouse assessed as inhibition of ovariectomy-induced reduction of trabecular thickness at 10 mg/kg, sc administered for 5 days/week for 30 days measured on day 30 by microcomputed tomographic analysis; assay type: functional, organism-based; details: Trabecula
Outline: as §3

[11] = target: T1, Tumor necrosis factor ligand superfamily member 11 (Mus musculus); assay: Antiosteoclastogenic activity in ICR mouse bone marrow-derived preosteoclasts assessed as inhibition of RANKL/M-CSF-induced osteoclast formation at 10 uM after 5 days by TRAP staining; assay type: functional, cell-based
Outline: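 They were plated at 10⁶ cells/well with RANKL (50 ng/mL), M-CSF (20 ng/mL) and compound for 5 days. Cells were fixed in 4% paraformaldehyde and TRAP-stained for 1 h at 37 °C. TRAP-positive cells with ≥3 nuclei were counted as osteoclasts.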

Mus musculus [12] = assay: Antiosteoporosis activity in ovariectomized ICR mouse assessed as inhibition of ovariectomy-induced C-terminal telopeptides of type-1 collagen level in serum at 10 mg/kg, sc administered for 5 days/week for 30 days measured on day 30 by enzyme immunoassay; assay type: functional, organism-based
Outline: as §4

Osteoclast [13] = assay: Effect on osteoclast formation from RANKL/M-CSF-stimulated Sprague-Dawley rat bone marrow-derived preosteoclasts at 10 uM treated for 3 days post 5 days RANKL/M-CSF stimulation measured on day 8 by inverted microscopic analysis relative to control; assay type: functional, cell-based
[14] = Cytotoxicity against cranium-derived preosteoblasts (unknown origin) assessed as effect on cell viability after 24 hrs by MTT assay; assay type: cell-based; details: osteoblast
Outline: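 Osteoblasts were plated for 24 h, then exposed to compound for another 24 h. Viability was measured by MTT at 0.5 mg/mL in α-MEM for 60 min at 37 °C, with DMSO solubilisation and absorbance at 550 nm.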

RAW264.7 = assay: Inhibition of osteoclast formation in mouse RAW264.7 cells; assay type: functional, cell-based
Osteoclast [15] = assay: Antiosteoclastogenic activity in Sprague-Dawley rat bone marrow-derived preosteoclasts assessed as inhibition of RANKL/M-CSF-induced osteoclast formation treated on day 1 measured over day 1 to day 3 by TRAP staining; assay type: functional, cell-based
Outline: as §1

[16] = Cytotoxicity against cranium-derived preosteoblasts (unknown origin) assessed as inhibition of bone mineralized nodule formation after 2 weeks by alizarin red staining assay in presence of beta-glycerophosphate and L-ascorbic acid; assay type: cell-based; details: osteoblast, 336 h
Outline: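 Cranium-derived preosteoblasts were grown in α-MEM with 10% FBS. Mineralisation was induced with 10 mM β-glycerophosphate and 50 μg/mL L-ascorbic acid, with or without compound, for 2 weeks. Cells were fixed in ice-cold 75% ethanol for 30 min and stained with 40 mM alizarin red (pH 4.2). Stain was quantified at 550 nm against a standard curve.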

Osteoclast [17] = details: Rattus norvegicus, Sprague-Dawley, 10 uM

Q: With CC(=O)OCc1ccc(-c2nn(Cc3ccccc3)c3ccccc23)o1 as the molecule, how does the inhibition at 10 µM (cells) read?
A: Its inhibition at 10 µM is 20%.

Q: With CC(C)(C)C(=O)OCc1ccc(-c2nn(Cc3ccccc3)c3ccccc23)o1 as the molecule, how does the inhibition at 10 µM (cells) read?
A: Its inhibition at 10 µM is 20%.

Q: Which results are given for CN(C)CCOC(=O)c1ccc(-c2nn(Cc3ccccc3)c3ccccc23)o1?
A: inhibition (Osteoclast [1]): Dose-dependent effect; Activity [2]: Non-toxic; inhibition [3]: Active; inhibition [4]: Active; inhibition (Mus musculus [5]): Active; inhibition at 10 µM (Osteoclast [6]): > 75%; inhibition (Mus musculus [7]): Active; inhibition (Mus musculus [8]): Active; inhibition (Mus musculus [9]): Active; inhibition (Mus musculus [10]): Active; inhibition [11]: Active; inhibition (Mus musculus [12]): Active; Activity (Osteoclast [13]): inactive; inhibition at 10 µM (cells): > 90%; Activity [14]: Non-toxic; inhibition (RAW264.7): Active; inhibition (Osteoclast [15]): Dose-dependent effect; Activity [16]: Non-toxic

Q: With O=C(O)c1ccc(-c2nn(Cc3ccccc3)c3ccccc23)o1 as the molecule, how does the inhibition at 10 µM (cells) read?
A: The inhibition at 10 µM was 20%.

Q: For NCCCC(O)(P(=O)(O)O)P(=O)(O)O, which inhibition (Osteoclast [17]) is on record?
A: Its inhibition is “Active”.

Q: For CON(C)C(=O)c1ccc(-c2nn(Cc3ccccc3)c3ccccc23)o1, which inhibition at 10 µM (cells) is on record?
A: The inhibition at 10 µM was 20%.

Q: Which inhibition at 10 µM (cells) does the source give for CC(=O)c1ccc(-c2nn(Cc3ccccc3)c3ccccc23)o1 here?
A: The inhibition at 10 µM was 20%.

Q: With OCCc1ccc(-c2nn(Cc3ccccc3)c3ccccc23)o1 as the molecule, how does the inhibition at 10 µM (cells) read?
A: Its inhibition at 10 µM is 20%.
